Measurements reported in ChEMBL document CHEMBL1155236, “Identification of biphenyl-based hybrid molecules able to decrease the intracellular level of Bcl-2 protein in Bcl-2 overexpressing leukemia cells” (J Med Chem, 2009).
Active and inactive are the calls of the source. No cut-off for these calls is given here.

Key:
[1] = test system: K562; assay: Antiproliferative activity against human K562 cells after 48 hrs by trypan blue method; format: functional, cell-based; details: K562, 48 h
Summary of the method: (§1)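 Growth inhibition read by counting cells with an automatic cell counter after 48 h of compound exposure. IC50 is the concentration inhibiting 50% of cell growth.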

[2] = test system: HL-60; assay: Antiproliferative activity against human HL60 cells after 48 hrs by trypan blue method; format: functional, cell-based; details: HL-60, 48 h; summary of the method: as §1
[3] = test system: K562; assay: Induction of apoptosis in human K562 cells assessed as morphological changes after 48 hrs by annexin V assay; format: functional, cell-based; details: K562, 48 h
Summary of the method: (§2)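 HL60 or K562 cells treated for 48 h. Apoptosis scored by morphological assay and annexin V test. AC50 is the concentration inducing apoptosis in 50% of cells.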

[4] = test system: HL-60; assay: Induction of apoptosis in human HL60 cells assessed as morphological changes after 48 hrs by annexin V assay; format: functional, cell-based; details: HL-60, 48 h; summary of the method: as §2
[5] = test system: K562; assay: Induction of apoptosis in human K562 cells assessed as decrease in Bcl-2 expression at 30 uM after 24 hrs by flow cytometry; format: functional; set-up: scale not given: the % may be the effect or the level left
Summary of the method: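 K562 cells cultured 24 h with compound at 30 μM or without (control). Intracellular Bcl-2 read by flow cytometry after staining with FITC-conjugated anti-Bcl-2 monoclonal antibody. Treated histograms compared with control histograms.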

[6] = test system: HL-60; assay: Induction of apoptosis in human HL60 cells assessed as induction of cell differentiation marker CD61 expression at 10 uM after 120 hrs by flow cytometry; format: functional, cell-based
Summary of the method: (§3)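 HL60 or K562 cells exposed to 10 μM compound or no compound (control) for 120 h (5 days). Surface CD11c and CD61 read by flow cytometry with PE- or FITC-conjugated monoclonal antibodies. Treated cells compared with untreated cells.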

[7] = test system: K562; assay: Induction of apoptosis in human K562 cells assessed as induction of cell differentiation marker CD61 expression at 10 uM after 120 hrs by flow cytometry; format: functional, cell-based; summary of the method: as §3
[8] = test system: K562; assay: Cell cycle arrest in human K562 cells by accumulation at G1 phase at 30 uM after 24 hrs using propidium iodide staining by FACS; format: functional
Summary of the method: (§4)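 K562 cells treated for 24, 48 or 72 h. Cells stained with propidium iodide and cell-cycle phase distribution analysed by flow cytometry against untreated cells. The sub-G0–G1 peak was taken as apoptotic.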

[9] = test system: K562; assay: Cell cycle arrest in human K562 cells by accumulation at G1 phase at 30 uM after 72 hrs using propidium iodide staining by FACS; format: functional; summary of the method: as §4
[10] = test system: K562; assay: Cell cycle arrest in human K562 cells by accumulation at sub-G1 (apoptotic) phase at 30 uM after 24 hrs using propidium iodide staining by FACS; format: functional; summary of the method: as §4
[11] = test system: K562; assay: Cell cycle arrest in human K562 cells by accumulation at S phase at 30 uM after 72 hrs using propidium iodide staining by FACS; format: functional; summary of the method: as §4
[12] = test system: K562; assay: Cell cycle arrest in human K562 cells by accumulation at G2/M phase at 30 uM after 48 hrs using propidium iodide staining by FACS; format: functional; summary of the method: as §4
[13] = Cytotoxicity against human lymphocytes after 48 hrs by trypan blue method; format: cell-based; details: Lymphocyte, read-out: IC50; summary of the method: as §1
[14] = test system: K562; assay: Cell cycle arrest in human K562 cells by accumulation at S phase at 30 uM after 48 hrs using propidium iodide staining by FACS; format: functional; summary of the method: as §4
[15] = test system: K562; assay: Cell cycle arrest in human K562 cells by accumulation at S phase at 30 uM after 24 hrs using propidium iodide staining by FACS; format: functional; summary of the method: as §4
[16] = test system: K562; assay: Cell cycle arrest in human K562 cells by accumulation at G2/M phase at 30 uM after 72 hrs using propidium iodide staining by FACS; format: functional; summary of the method: as §4
[17] = test system: HL-60; assay: Induction of apoptosis in human HL60 cells assessed as induction of cell differentiation marker CD11c expression at 10 uM after 120 hrs by flow cytometry; format: functional, cell-based; summary of the method: as §3
[18] = test system: K562; assay: Cell cycle arrest in human K562 cells by accumulation at sub-G1 (apoptotic) phase at 30 uM after 72 hrs using propidium iodide staining by FACS; format: functional; summary of the method: as §4
[19] = test system: K562; assay: Cell cycle arrest in human K562 cells by accumulation at G2/M phase at 30 uM after 24 hrs using propidium iodide staining by FACS; format: functional; summary of the method: as §4
[20] = test system: K562; assay: Cell cycle arrest in human K562 cells by accumulation at G1 phase at 30 uM after 48 hrs using propidium iodide staining by FACS; format: functional; summary of the method: as §4
[21] = test system: K562; assay: Cell cycle arrest in human K562 cells by accumulation at sub-G1 (apoptotic) phase at 30 uM after 48 hrs using propidium iodide staining by FACS; format: functional; summary of the method: as §4
[22] = test system: K562; assay: Induction of apoptosis in human K562 cells assessed as induction of cell differentiation marker CD11c expression at 10 uM after 120 hrs by flow cytometry; format: functional, cell-based; summary of the method: as §3
[23] = test system: K562; assay: Cell cycle arrest in human K562 cells by accumulation at S phase at 130 uM after 72 hrs using propidium iodide staining by FACS; format: functional; summary of the method: as §4
[24] = test system: K562; assay: Cell cycle arrest in human K562 cells by accumulation at S phase at 130 uM after 24 hrs using propidium iodide staining by FACS; format: functional; summary of the method: as §4
[25] = test system: K562; assay: Cell cycle arrest in human K562 cells by accumulation at A phase at 130 uM after 72 hrs using propidium iodide staining by FACS; format: functional; summary of the method: as §4
[26] = test system: K562; assay: Cell cycle arrest in human K562 cells by accumulation at G2/M phase at 130 uM after 48 hrs using propidium iodide staining by FACS; format: functional; summary of the method: as §4
[27] = test system: K562; assay: Cell cycle arrest in human K562 cells by accumulation at G1 phase at 130 uM after 24 hrs using propidium iodide staining by FACS; format: functional; summary of the method: as §4
[28] = test system: K562; assay: Cell cycle arrest in human K562 cells by accumulation at G1 phase at 130 uM after 72 hrs using propidium iodide staining by FACS; format: functional; summary of the method: as §4
[29] = test system: K562; assay: Cell cycle arrest in human K562 cells by accumulation at S phase at 130 uM after 48 hrs using propidium iodide staining by FACS; format: functional; summary of the method: as §4
[30] = test system: K562; assay: Cell cycle arrest in human K562 cells by accumulation at A phase at 130 uM after 24 hrs using propidium iodide staining by FACS; format: functional; summary of the method: as §4
[31] = test system: K562; assay: Cell cycle arrest in human K562 cells by accumulation at G1 phase at 130 uM after 48 hrs using propidium iodide staining by FACS; format: functional; summary of the method: as §4
[32] = test system: K562; assay: Cell cycle arrest in human K562 cells by accumulation at G2/M phase at 130 uM after 24 hrs using propidium iodide staining by FACS; format: functional; summary of the method: as §4
[33] = test system: K562; assay: Cell cycle arrest in human K562 cells by accumulation at A phase at 130 uM after 48 hrs using propidium iodide staining by FACS; format: functional; summary of the method: as §4
[34] = test system: K562; assay: Cell cycle arrest in human K562 cells by accumulation at G2/M phase at 130 uM after 72 hrs using propidium iodide staining by FACS; format: functional; summary of the method: as §4

**Q.** What does the source list for `CC1(C)OC(=O)C2(C(=O)O1)[C@@H](c1c[nH]c3ccccc13)CC(=O)C[C@H]2c1ccccc1`?
**A.** IC50 [1]: > 100 µM; IC50 [2]: 62 µM

**Q.** Which AC50 ([3]; read-out: AC50) does the source give for `OCc1ccc(-c2cc(O)cc(O)c2)cc1` here?
**A.** > 80 µM

**Q.** And the IC50 [1]?
**A.** > 80 µM

**Q.** What about the AC50 ([4]; read-out: AC50) of the same compound?
**A.** > 80 µM

**Q.** What about the IC50 [2] of the same compound?
**A.** > 80 µM

**Q.** Which IC50 [1] does the source give for `COc1ccc(-c2ccc([C@H]3CC(=O)C[C@@H](c4ccccc4)C34C(=O)c3ccccc3C4=O)cc2)cc1` here?
**A.** > 100 µM

**Q.** What about the IC50 [2] of the same compound?
**A.** > 100 µM

**Q.** What does the source list for `O=C1C[C@H](c2ccc(O)cc2)C2(C(=O)c3ccccc3C2=O)[C@H](c2ccccc2)C1`?
**A.** IC50 [1]: 25 µM; IC50 [2]: 23 µM

**Q.** With `CC1(C)OC(=O)C2(C(=O)O1)[C@@H](c1ccc(-c3ccc(-c4ccc(O)cc4)cc3)cc1)CC(=O)C[C@H]2c1ccccc1` as the compound, how does the Activity [5] read?
**A.** 4.9%

**Q.** And the Activity [6]?
**A.** Active

**Q.** And the Activity [7]?
**A.** inactive

**Q.** And the Activity [8]?
**A.** 65%

**Q.** And the Activity [9]?
**A.** 72%

**Q.** What about the Activity [10] of the same compound?
**A.** 2%

**Q.** What about the Activity [11] of the same compound?
**A.** 20%

**Q.** What about the Activity [12] of the same compound?
**A.** 6%

**Q.** What about the IC50 [13] of the same compound?
**A.** 185 µM

**Q.** What about the Activity [14] of the same compound?
**A.** 22%

**Q.** What about the Activity [15] of the same compound?
**A.** 26%

**Q.** And the Activity [16]?
**A.** 8%

**Q.** What about the Activity [17] of the same compound?
**A.** Active

**Q.** And the Activity [18]?
**A.** 2%

**Q.** What about the Activity [19] of the same compound?
**A.** 11%

**Q.** And the AC50 ([3]; read-out: AC50)?
**A.** > 100 µM

**Q.** And the IC50 [1]?
**A.** 8 µM

**Q.** And the Activity [20]?
**A.** 72%

**Q.** And the AC50 ([4]; read-out: AC50)?
**A.** 32 µM

**Q.** What about the Activity [21] of the same compound?
**A.** 2%

**Q.** And the Activity [22]?
**A.** inactive

**Q.** What about the IC50 [2] of the same compound?
**A.** 16 µM

**Q.** What does the source list for `O=C1C[C@H](c2ccccc2)C2(C(=O)c3ccccc3C2=O)[C@H](c2ccccc2)C1`?
**A.** Activity [23]: 21%; Activity [24]: 61%; Activity [25]: 20%; Activity [26]: 34%; Activity [27]: 27%; Activity [28]: 7%; Activity [29]: 40%; Activity [30]: 13%; IC50 [1]: 98 µM; Activity [31]: 26%; Activity [32]: 12%; Activity [33]: 18%; IC50 [2]: 20 µM; Activity [34]: 72%

**Q.** What does the source list for `Oc1ccc(-c2cc(O)cc(O)c2)cc1`?
**A.** AC50 ([3]; read-out: AC50): > 80 µM; IC50 [1]: > 80 µM; AC50 [4]: > 80 µM; IC50 [2]: > 80 µM

**Q.** With `O=C1C[C@H](c2ccc(-c3ccc(CO)cc3)cc2)C2(C(=O)c3ccccc3C2=O)[C@H](c2ccccc2)C1` as the compound, how does the Activity [5] read?
**A.** 4.3%

**Q.** And the Activity [6]?
**A.** Active

**Q.** What about the Activity [7] of the same compound?
**A.** inactive

**Q.** What about the Activity [8] of the same compound?
**A.** 47%

**Q.** And the Activity [9]?
**A.** 48%

**Q.** What about the Activity [10] of the same compound?
**A.** 4%

**Q.** And the Activity [11]?
**A.** 32%

**Q.** And the Activity [12]?
**A.** 22%

**Q.** And the IC50 [13]?
**A.** 286 µM

**Q.** What about the Activity [14] of the same compound?
**A.** 30%

**Q.** What about the Activity [15] of the same compound?
**A.** 34%

**Q.** And the Activity [16]?
**A.** 20%

**Q.** And the Activity [17]?
**A.** Active

**Q.** What about the Activity [18] of the same compound?
**A.** 11%

**Q.** And the Activity [19]?
**A.** 19%

**Q.** What about the AC50 [3] of the same compound?
**A.** 80 µM

**Q.** And the IC50 [1]?
**A.** 14 µM

**Q.** What about the Activity [20] of the same compound?
**A.** 48%

**Q.** And the AC50 ([4]; read-out: AC50)?
**A.** 12 µM

**Q.** And the Activity [21]?
**A.** 6%

**Q.** What about the Activity [22] of the same compound?
**A.** inactive

**Q.** And the IC50 [2]?
**A.** 6 µM
